An excerpt weighted towards active compounds, which were near 5.1% of everything screened.
STAT3 activator: IL-6 driven STAT3 reporter potentiators, primary screen, U3A cells, luciferase, luminescence, MLSCN library; IL-6 STAT3-luciferase reporter; 100% = signal with IL-6 EC80 alone; activation (% of control), % at 5.6 µM; 190,000 tested, 0.91% active;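 active = activation above the screen-wide mean of compound activation plus 3 SD, cut at about 130% in these data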;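 note: 0% = background luminescence of wells with medium and substrate only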
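Test system: Human STAT1-deficient U3A cells with stable STAT3-luciferase reporter | Also added: Interleukin-6, 33 ng/mL | Timing: Compound pre-incubation 1 h before IL-6, then 6 h stimulation at 37 °C | Technique: Luciferase reporter luminescence | Read-out: Percent of IL-6-only median luminescence | Benchmarks: IL-6-only wells as 100% reference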
STAT1 activator: STAT1 signaling activators, primary screen, cell-based, HTS, luciferase reporter. NIH 3T3 STAT1-luciferase reporter, IFN-gamma, luminescence; 100% = IFN-gamma alone, no compound. activation (% of control), % at 5.5 µM. 200,000 tested, 2.6% active;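 active = activation above the screen-wide mean activation plus 3 SD, cut at about 130% in these data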;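 note: raw ratio to IFN-gamma control signal so 100% means no change and 0% no light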
APP 5'UTR act: activators of APP 5'UTR luciferase reporter, primary screen, SH-SY5Y cells. SH-SY5Y APP 5'UTR luciferase reporter, luminescence; zero percent = DMSO vehicle wells. activation, % at 2 µM. 190,000 tested, 1% active;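 active = activation above a set limit, based on mean plus 3 SD of controls, cut at about 140% in these data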
STAT1 inh: STAT1 signaling inhibitors, primary screen, cell-based, HTS, luciferase reporter. NIH 3T3 STAT1-luciferase reporter, IFN-gamma, luminescence. inhibition, % at 5.5 µM. 200,000 tested, 0.35% active. AID 920, 2007;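 active = inhibition above a set limit, the mean inhibition across all tested compounds plus 3 SD, cut at about 34% in these data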;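 note: 0% = IFN-gamma with DMSO and 100% = IFN-gamma with 300 µM nifuroxazide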
NF-kB neuron act: activators of NF-kB expression in neurons, primary screen, cell-based, HTS. human neuronal cells, NF-kB reporter expression; hits give high values. fold change at 12.5 µM. 190,000 tested, 1.6% active. AID 1239, 2008; in the data active = fold change above about 3.3
STAT3 inh: IL-6 driven STAT3 reporter inhibitors, primary screen, U3A cells, luciferase, luminescence, MLSCN library. inhibition, % at 5.5 µM. 190,000 tested, 0.89% active. AID 862, 2007. IL-6 STAT3-luciferase reporter; host cell line lacks STAT1;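 active = inhibition above the mean inhibition across all screened compounds plus 3 SD, cut at about 44% in these data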;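 note: 0% = DMSO only wells and 100% = 100 µM nifuroxazide control wells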
STAT1 act conf: STAT1 signaling activators, confirmation, cell-based, HTS, luciferase reporter; activation (% of control), % at 5.7 µM; 1,200 tested, 97% active; AID 1262, 2008; shares compounds with STAT1 activator; NIH 3T3 STAT1-luciferase reporter, IFN-gamma potentiation, luminescence; 100% = IFN-gamma EC80 alone, no compound;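 active = activation above a set limit carried over from the earlier primary STAT1 screen, cut at about 140% in these data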;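 note: simple ratio to median IFN-gamma plus DMSO wells so 0% means no light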
NFkB act: NF-kB reporter activators, TNF-alpha stimulated, counter-screen for STAT1 activator project, cell-based, HEK293T, luciferase luminescence; activation (% of control), % at 5.7 µM; 100% = TNF-alpha with vehicle only; shares compounds with STAT1 activator; 1,200 tested, 43% active; AID 1306, 2008;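 active = activation above the mean of solvent-only control wells plus 3 SD, set per campaign, cut at about 130% in these data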;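 note: TNF-alpha given at a submaximal dose yielding about 80% of full reporter signal; values are well signal over median control so 100% means no change and 0% no light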
STAT3 act STAT1c: STAT3 reporter activation by STAT1 hits, confirmation, counter-screen for STAT1 activator project, U3A cells, luciferase, luminescence; shares compounds with STAT1 activator; IL-6; cells lack STAT1; 100 = IL-6 alone, no compound effect; activation (% of control), % at 5.7 µM; 1,200 tested, 46% active; AID 1316, 2008;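 active = activation above the solvent-only control well mean plus 3 SD, set per plate batch, cut at about 110% in these data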;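 note: 0% = no luminescence and 100% = median IL-6 plus DMSO wells; higher means more STAT3 reporter activation so hits are non-selective activators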
* marks the source's active call; other numbers are inactive results; · = no result given.

SMILES | STAT3 activator | STAT1 activator | APP 5'UTR act | STAT1 inh | NF-kB neuron act | STAT3 inh | STAT1 act conf | NFkB act | STAT3 act STAT1c
CCCCS(=O)(=O)/C=C\C=C/S(=O)(=O)CCCC | 89.6 | 307.0* | -97.7 | -225.5 | 0.13 | 16.0 | 210.0* | 121.0 | 99.4
C/C(=N\NC(=O)c1c[nH]c2ccccc12)c1ccccn1 | 96.0 | 156.8* | -46.9 | -63.6 | 0.92 | 12.3 | 197.9* | 120.1 | 104.8
O=C1OC(c2ccccc2)=C/C1=C/N1CCCCC1 | 110.7 | 170.5* | 65.5 | -77.1 | 1.27 | -9.1 | 160.1* | 119.3 | 116.6*
COc1ccc(Cl)c2c1[nH]c1nc(SCc3ccccn3)nnc12 | 119.7 | 188.8* | 156.8* | -100.4 | 4.18* | -15.5 | 175.2* | 143.7* | 124.2*
CC(=O)c1cnc(SCc2ccc(Cl)cc2)nc1C | 97.3 | 202.0* | 10.3 | -115.0 | 4.71* | 9.3 | 172.4* | 111.1 | 101.0
CCOc1ccc(S(=O)(=O)Nc2nc3ccccc3nc2Nc2ccc(N3CCOCC3)cc2)cc1 | 88.6 | 102.0 | 21.8 | -2.2 | 0.96 | 8.9 | · | · | ·
COc1ccc(N/C=C2/Sc3ccccc3NC2=O)cc1 | 109.7 | 166.2* | 104.1 | -71.2 | 1.79 | -10.3 | 169.9* | 112.5 | 107.1
Cc1ccc2nc(-c3ccc(NC(=O)CN4C(=O)NC(C)(c5ccc(OC(F)F)cc5)C4=O)cc3)sc2c1 (stereo not drawn) | 100.2 | 154.6* | 150.0* | -59.8 | 1.53 | -1.7 | 185.5* | 129.5 | 112.5*
N#C/C(=C/c1ccc(N2CCOCC2)o1)C(=O)Nc1ccccc1 | 95.9 | 159.5* | 162.1* | -63.9 | 4.38* | 10.1 | 194.8* | 130.3 | 98.1
COc1ccccc1OCCNc1cc(N2CCCCC2)ccc1[N+](=O)[O-] | 101.1 | 89.5 | 17.8 | 11.8 | 1.09 | -3.6 | · | · | ·
CC(C)OC(=O)CC1C(=O)NCCN1C(=S)NC(=O)c1cccs1 (stereo not drawn) | 97.3 | 100.8 | 0.3 | -2.5 | 1.12 | 7.4 | · | · | ·
Cn1cccc1C(=O)C(=O)Nc1ccc(F)c(F)c1 | 93.8 | 154.0* | 139.3* | -60.2 | 5.17* | 9.6 | 192.7* | 132.9 | 106.7
Cc1cc(C)n2cc(COc3ccc4ccccc4c3)nc2n1 | 90.4 | 176.3* | 146.1* | -86.4 | 8.03* | 15.2 | 214.1* | 127.1 | 117.4*
COC(=O)c1ccc(NC(=S)Nc2ccccn2)cc1 | 96.3 | 164.7* | · | -71.9 | 3.05 | 10.2 | 189.6* | 134.6* | 100.3
CCOC(=O)Cc1nnc(NC(=O)CSc2nnc3c(n2)[nH]c2ccccc23)s1 | 85.7 | 98.5 | -11.3 | 0.4 | 1.05 | 18.8 | · | · | ·
CN(C)C=Nc1ccc2nn(-c3ccccc3)nc2c1 | 85.7 | 164.8* | 78.6 | -70.9 | 5.64* | 18.8 | 185.6* | 133.8* | 109.3
CCC1CCC(NC(=O)Nc2cccc(OC)c2)CC1 (stereo not drawn) | 113.0 | 159.2* | 158.3* | -66.6 | 4.51* | -11.5 | 167.7* | 131.9 | 122.7*
NC(=O)c1cccnc1Nc1ccccc1F | 104.0 | 97.3 | -6.9 | 3.0 | 1.42 | -1.9 | · | · | ·
COc1ccc(NC(=O)CSc2nnc(NC(=O)c3ccccc3C(=O)O)s2)cc1 | 95.0 | 101.8 | 19.3 | -3.8 | 1.62 | 8.2 | · | · | ·
C(=N\N=C\c1cccs1)/c1cccs1 | 86.5 | 166.8* | 90.9 | -77.1 | 3.28 | 20.3 | 189.1* | 128.4 | 105.9
COc1ccc(S(=O)(=O)n2[nH]c(=O)c(CCO)c2C)c([N+](=O)[O-])c1 | 94.2 | 106.6 | -2.7 | -7.0 | 0.88 | 15.2 | · | · | ·
CC(OC(=O)COc1ccccc1[N+](=O)[O-])C(=O)Nc1ccc(N2CCOCC2)cc1 (stereo not drawn) | 101.0 | 95.3 | 13.9 | 3.3 | 1.23 | 9.3 | · | · | ·
COc1ccc(C(=O)/C=C/c2cn(CC(O)CN3CCOCC3)c3ccccc23)cc1 (stereo not drawn) | 105.5 | 116.6 | 4.7 | -18.6 | 0.73 | -4.3 | · | · | ·
Brc1ccc(-c2csc(N3CCOCC3)n2)cc1 | 88.2 | 150.8* | 107.1 | -58.1 | 3.36* | 21.0 | 190.2* | 137.2* | 100.7
O=S(=O)(Nc1ncn[nH]1)c1ccc(Cl)cc1 | 101.8 | 101.3 | 13.2 | -1.4 | 1.08 | -1.9 | · | · | ·
SMILES | STAT3 activator | STAT1 activator | APP 5'UTR act | STAT1 inh | NF-kB neuron act | STAT3 inh | STAT1 act conf | NFkB act | STAT3 act STAT1c
O=C(N/N=C/c1ccc2c(c1)OCO2)c1cccs1 | 91.9 | 174.4* | 72.3 | -84.2 | 4.3* | 13.6 | 204.0* | 133.5* | 117.0*
COC(=O)c1cn[nH]c1NC(=S)Nc1ccccc1C | 106.1 | 151.0* | -1.5 | -55.5 | 1.71 | -2.0 | 169.5* | 129.2 | 116.9*
Cc1cccc(NC(=O)CCC(=O)N/N=C/c2ccco2)c1 | 98.9 | 106.2 | -6.8 | -7.0 | 0.95 | 1.6 | · | · | ·
Cc1ccc(/C=C/C(=O)Nc2ccccc2C(N)=O)cc1 | 74.7 | 152.5* | 183.4* | -59.8 | 5.32* | 32.6 | 179.8* | 111.9 | 88.1
O=c1c2ccccc2cnn1-c1ccc(Cl)cc1 | 106.4 | 166.2* | 116.9 | -72.5 | 5.07* | -3.1 | 192.2* | 131.2 | 127.7*
c1ccc(-c2ncc(CSc3nncn3-c3ccccc3)s2)cc1 | 92.8 | 97.7 | 1.1 | 2.5 | 1.15 | 11.9 | · | · | ·
Cc1ccc(C(=O)c2sc3nsc(C)c3c2N)cc1 | 94.1 | 154.2* | 197.9* | -58.7 | 6.33* | 13.5 | 238.6* | 145.0* | 113.6*
CCn1cnc2c(oc3ccccc32)c1=O | 102.2 | 99.9 | 2.0 | 0.8 | 1.49 | -2.0 | · | · | ·
COc1ccc(/C=C/c2nc3ccccc3n2Cc2ccc(OC)c(OC)c2)cc1 | 107.9 | 184.1* | 180.6* | -94.1 | 6.79* | -6.6 | 182.7* | 135.0* | 124.9*
CCc1ccc(N2C(=O)CC(NNc3nc4ccccc4s3)C2=O)cc1 (stereo not drawn) | 99.8 | 104.1 | 0.5 | -4.5 | 1.2 | -0.4 | · | · | ·
COc1cc(CCCN2C(=S)NC[C@@H]2c2ccccc2)cc(OC)c1OC | · | 89.3 | 11.4 | 13.0 | 0.95 | · | · | · | ·

Source: PubChem BioAssay (several laboratories)
